Laboratory results from ChEMBL document CHEMBL2407081, “Discovery of potent, isoform-selective inhibitors of histone deacetylase containing chiral heterocyclic capping groups and a N-(2-aminophenyl)benzamide binding unit” (J Med Chem, 2013).
In brackets after ≈: the same amount, converted by molar mass. Activity calls are given as the source filed them. No cut-off for these calls is given here.

Experiments:
[1] = Kinetic solubility of the compound; assay type: physicochemical; conditions: read-out: Kinetic_solubility
Method in brief: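 Solubility was measured by chemiluminescent nitrogen detection.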

Jurkat [2] = assay: Cell cycle arrest in human Jurkat cells assessed as accumulation at G2/M phase at 10 uM after 24 hrs by FITC/propidium iodide staining-based FACS flow cytometric analysis (reference value: 13.2%); assay type: functional
Method in brief: (§1)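 HeLa and Jurkat human cells were cultured for 24 h with compound at two concentrations. The control was an equal volume of the DMSO diluent. Cellular DNA and protein content were then measured by flow cytometry, and the percentage of cells in sub-G1, G0/G1, S and G2/M was read out.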

Jurkat [3] = assay: Cell cycle arrest in human Jurkat cells assessed as accumulation at G0/G1 phase at 1 uM after 24 hrs by FITC/propidium iodide staining-based FACS flow cytometric analysis (reference value: 55.5%); assay type: functional; method in brief: as §1
[4] = Octanol-water partition coefficient, log p of the compound; assay type: physicochemical
[5] = Permeability of the compound by PAMPA; assay type: ADME; conditions: read-out: permeability
HCT-116 = assay: Cytotoxicity against human HCT116 cells assessed as growth inhibition by measuring cellular ATP level after 72 hrs by cell-titer glo assay; assay type: functional, cell-based; conditions: HCT-116, 72 h
Jurkat [6] = assay: Cell cycle arrest in human Jurkat cells assessed as accumulation at sub-G1 phase at 1 uM after 24 hrs by FITC/propidium iodide staining-based FACS flow cytometric analysis (reference value: 6.8%); assay type: functional; method in brief: as §1
Histone deacetylase 2 = Histone deacetylase 2 (Homo sapiens, UniProt Q92769); assay: Inhibition of recombinant His-tagged HDAC2 (1 to 488) (unknown origin) using MAL as substrate incubated for 3 hrs prior to substrate addition measured after 60 mins by fluorescence plate reader analysis
Jurkat [7] = assay: Cell cycle arrest in human Jurkat cells assessed as accumulation at G2/M phase at 1 uM after 24 hrs by FITC/propidium iodide staining-based FACS flow cytometric analysis (reference value: 14.4%); assay type: functional; method in brief: as §1
HeLa [8] = assay: Cell cycle arrest in human HeLa cells assessed as accumulation at G2/M phase at 10 uM after 24 hrs by FITC/propidium iodide staining-based FACS flow cytometric analysis; assay type: functional; method in brief: as §1
DU-145 = assay: Cytotoxicity against human DU145 cells assessed as growth inhibition by measuring cellular ATP level after 72 hrs by cell-titer glo assay; assay type: functional, cell-based; conditions: DU-145, 72 h
Cytochrome P450 2C9 = Cytochrome P450 2C9 (Homo sapiens, UniProt P11712); assay: Inhibition of CYP2C9 (unknown origin); assay type: ADME
Cytochrome P450 2D6 = Cytochrome P450 2D6 (Homo sapiens, UniProt P10635); assay: Inhibition of CYP2D6 (unknown origin); assay type: ADME
Cytochrome P450 3A4 = Cytochrome P450 3A4 (Homo sapiens, UniProt P08684); assay: Inhibition of CYP3A4 (unknown origin) using vivid red as substrate; assay type: ADME
[9] = Lipophilicity, log D of the compound at pH 7.4; assay type: physicochemical; conditions: buffer
[10] = molecular target: Histone deacetylase 3/NCoR1 (Homo sapiens, UniProt O15379); assay: Inhibition of recombinant HDAC3-NCoR1 (unknown origin) using MAL as substrate incubated for 3 hrs prior to substrate addition measured after 60 mins by fluorescence plate reader analysis; assay type: protein-complex assay
Jurkat [11] = assay: Cell cycle arrest in human Jurkat cells assessed as accumulation at sub-G1 phase at 10 uM after 24 hrs by FITC/propidium iodide staining-based FACS flow cytometric analysis (reference value: 2%); assay type: functional; method in brief: as §1
Cytochrome P450 2C19 = Cytochrome P450 2C19 (Homo sapiens, UniProt P33261); assay: Inhibition of CYP2C19 (unknown origin); assay type: ADME
Jurkat [12] = assay: Cell cycle arrest in human Jurkat cells assessed as accumulation at G0/G1 phase at 10 uM after 24 hrs by FITC/propidium iodide staining-based FACS flow cytometric analysis (reference value: 69.5%); assay type: functional; method in brief: as §1
Jurkat [13] = assay: Cell cycle arrest in human Jurkat cells assessed as accumulation at S phase at 1 uM after 24 hrs by FITC/propidium iodide staining-based FACS flow cytometric analysis (reference value: 22.3%); assay type: functional; method in brief: as §1
Jurkat [14] = assay: Induction of apoptosis in human Jurkat cells assessed as PARP cleavage at 1 to 10 uM after 24 hrs by Western blot analysis; assay type: functional, cell-based
HeLa [15] = assay: Induction of apoptosis in human HeLa cells assessed as PARP cleavage at 1 to 10 uM after 24 hrs by Western blot analysis; assay type: functional, cell-based
Jurkat [16] = assay: Cell cycle arrest in human Jurkat cells assessed as accumulation at S phase at 10 uM after 24 hrs by FITC/propidium iodide staining-based FACS flow cytometric analysis (reference value: 15.3%); assay type: functional; method in brief: as §1
[17] = molecular target: Histone deacetylase 3/NCoR1 (Homo sapiens) (UniProt O15379+O75376); assay: Inhibition of recombinant HDAC3-NCoR1 (unknown origin) assessed as slow tight binding at 0.02 to 20 uM; assay type: protein-complex assay
Histone deacetylase 8 = molecular target: T1, Histone deacetylase 8 (Homo sapiens, UniProt Q9BY41); assay: Inhibition of recombinant HDAC8 (unknown origin) expressed in Escherichia coli BL21 using MAL as substrate incubated for 15 mins prior to substrate addition measured after 60 mins by fluorescence plate reader analysis
T1 sequence (Q9BY41 whole entry): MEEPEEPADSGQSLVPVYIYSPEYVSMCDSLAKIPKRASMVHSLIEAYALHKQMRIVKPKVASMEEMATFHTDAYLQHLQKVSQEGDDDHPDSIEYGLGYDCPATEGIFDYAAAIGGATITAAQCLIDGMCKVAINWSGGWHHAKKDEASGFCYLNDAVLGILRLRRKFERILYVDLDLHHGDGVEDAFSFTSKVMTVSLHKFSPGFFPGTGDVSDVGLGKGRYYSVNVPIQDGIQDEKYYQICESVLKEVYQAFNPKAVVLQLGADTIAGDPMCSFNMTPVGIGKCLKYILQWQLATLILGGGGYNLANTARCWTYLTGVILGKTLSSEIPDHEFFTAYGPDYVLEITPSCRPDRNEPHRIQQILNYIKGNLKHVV

A549 = assay: Cytotoxicity against human A549 cells assessed as growth inhibition by measuring cellular ATP level after 72 hrs by cell-titer glo assay; assay type: functional, cell-based; conditions: A549, 72 h

Chain of Cytochrome P450 2C9 (P11712 whole entry): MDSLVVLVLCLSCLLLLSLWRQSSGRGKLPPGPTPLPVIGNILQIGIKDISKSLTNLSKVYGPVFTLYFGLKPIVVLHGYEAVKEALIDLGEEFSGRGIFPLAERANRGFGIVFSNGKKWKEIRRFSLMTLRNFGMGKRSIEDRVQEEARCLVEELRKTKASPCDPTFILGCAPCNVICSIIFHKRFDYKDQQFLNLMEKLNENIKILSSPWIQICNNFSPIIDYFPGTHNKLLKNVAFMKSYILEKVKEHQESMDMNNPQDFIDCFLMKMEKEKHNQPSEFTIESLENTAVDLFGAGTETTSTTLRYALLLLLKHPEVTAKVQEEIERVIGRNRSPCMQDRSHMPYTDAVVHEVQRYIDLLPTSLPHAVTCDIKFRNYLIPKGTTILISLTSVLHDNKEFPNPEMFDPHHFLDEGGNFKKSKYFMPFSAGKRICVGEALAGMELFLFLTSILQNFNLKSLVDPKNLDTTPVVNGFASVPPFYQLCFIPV
Chain of Cytochrome P450 2C19 (P33261 whole entry): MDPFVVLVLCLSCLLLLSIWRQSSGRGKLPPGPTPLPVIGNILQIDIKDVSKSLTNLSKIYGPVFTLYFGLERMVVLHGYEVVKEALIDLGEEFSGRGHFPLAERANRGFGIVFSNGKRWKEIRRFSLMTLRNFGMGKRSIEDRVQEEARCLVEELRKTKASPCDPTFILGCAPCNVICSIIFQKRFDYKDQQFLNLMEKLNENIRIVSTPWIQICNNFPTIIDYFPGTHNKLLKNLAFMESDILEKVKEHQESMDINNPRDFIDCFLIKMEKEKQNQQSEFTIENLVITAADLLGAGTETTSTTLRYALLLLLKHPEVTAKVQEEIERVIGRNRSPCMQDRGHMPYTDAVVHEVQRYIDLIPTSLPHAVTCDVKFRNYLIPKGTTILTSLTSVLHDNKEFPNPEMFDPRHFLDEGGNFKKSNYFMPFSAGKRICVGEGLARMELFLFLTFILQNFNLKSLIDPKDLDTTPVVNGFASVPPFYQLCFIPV
Chain of Histone deacetylase 2 (Q92769 whole entry): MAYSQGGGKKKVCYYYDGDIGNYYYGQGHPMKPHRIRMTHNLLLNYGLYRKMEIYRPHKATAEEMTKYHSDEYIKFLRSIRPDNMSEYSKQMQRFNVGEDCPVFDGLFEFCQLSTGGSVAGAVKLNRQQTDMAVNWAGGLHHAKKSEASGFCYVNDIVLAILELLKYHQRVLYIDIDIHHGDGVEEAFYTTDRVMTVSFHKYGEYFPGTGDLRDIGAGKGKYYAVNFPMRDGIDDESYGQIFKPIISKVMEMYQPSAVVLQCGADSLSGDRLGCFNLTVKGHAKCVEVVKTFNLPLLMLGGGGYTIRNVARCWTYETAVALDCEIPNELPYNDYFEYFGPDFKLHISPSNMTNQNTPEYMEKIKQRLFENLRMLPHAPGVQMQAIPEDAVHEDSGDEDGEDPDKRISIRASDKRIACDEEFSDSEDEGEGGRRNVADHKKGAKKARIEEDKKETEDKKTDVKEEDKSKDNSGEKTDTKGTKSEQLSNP
Chain of Histone deacetylase 3/NCoR1 (O15379 whole entry): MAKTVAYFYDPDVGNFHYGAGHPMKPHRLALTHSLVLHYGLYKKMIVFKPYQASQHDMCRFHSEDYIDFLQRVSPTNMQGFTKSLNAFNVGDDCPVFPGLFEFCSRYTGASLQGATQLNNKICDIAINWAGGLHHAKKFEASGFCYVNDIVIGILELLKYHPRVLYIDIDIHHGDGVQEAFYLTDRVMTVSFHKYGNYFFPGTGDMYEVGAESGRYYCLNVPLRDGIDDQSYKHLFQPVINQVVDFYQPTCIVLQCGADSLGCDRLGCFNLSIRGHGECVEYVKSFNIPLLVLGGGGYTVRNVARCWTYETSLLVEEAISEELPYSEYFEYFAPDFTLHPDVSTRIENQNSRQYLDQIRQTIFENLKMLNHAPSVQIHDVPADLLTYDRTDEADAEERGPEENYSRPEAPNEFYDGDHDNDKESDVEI
Chain of Histone deacetylase 3/NCoR1 (O75376 whole entry, further chain): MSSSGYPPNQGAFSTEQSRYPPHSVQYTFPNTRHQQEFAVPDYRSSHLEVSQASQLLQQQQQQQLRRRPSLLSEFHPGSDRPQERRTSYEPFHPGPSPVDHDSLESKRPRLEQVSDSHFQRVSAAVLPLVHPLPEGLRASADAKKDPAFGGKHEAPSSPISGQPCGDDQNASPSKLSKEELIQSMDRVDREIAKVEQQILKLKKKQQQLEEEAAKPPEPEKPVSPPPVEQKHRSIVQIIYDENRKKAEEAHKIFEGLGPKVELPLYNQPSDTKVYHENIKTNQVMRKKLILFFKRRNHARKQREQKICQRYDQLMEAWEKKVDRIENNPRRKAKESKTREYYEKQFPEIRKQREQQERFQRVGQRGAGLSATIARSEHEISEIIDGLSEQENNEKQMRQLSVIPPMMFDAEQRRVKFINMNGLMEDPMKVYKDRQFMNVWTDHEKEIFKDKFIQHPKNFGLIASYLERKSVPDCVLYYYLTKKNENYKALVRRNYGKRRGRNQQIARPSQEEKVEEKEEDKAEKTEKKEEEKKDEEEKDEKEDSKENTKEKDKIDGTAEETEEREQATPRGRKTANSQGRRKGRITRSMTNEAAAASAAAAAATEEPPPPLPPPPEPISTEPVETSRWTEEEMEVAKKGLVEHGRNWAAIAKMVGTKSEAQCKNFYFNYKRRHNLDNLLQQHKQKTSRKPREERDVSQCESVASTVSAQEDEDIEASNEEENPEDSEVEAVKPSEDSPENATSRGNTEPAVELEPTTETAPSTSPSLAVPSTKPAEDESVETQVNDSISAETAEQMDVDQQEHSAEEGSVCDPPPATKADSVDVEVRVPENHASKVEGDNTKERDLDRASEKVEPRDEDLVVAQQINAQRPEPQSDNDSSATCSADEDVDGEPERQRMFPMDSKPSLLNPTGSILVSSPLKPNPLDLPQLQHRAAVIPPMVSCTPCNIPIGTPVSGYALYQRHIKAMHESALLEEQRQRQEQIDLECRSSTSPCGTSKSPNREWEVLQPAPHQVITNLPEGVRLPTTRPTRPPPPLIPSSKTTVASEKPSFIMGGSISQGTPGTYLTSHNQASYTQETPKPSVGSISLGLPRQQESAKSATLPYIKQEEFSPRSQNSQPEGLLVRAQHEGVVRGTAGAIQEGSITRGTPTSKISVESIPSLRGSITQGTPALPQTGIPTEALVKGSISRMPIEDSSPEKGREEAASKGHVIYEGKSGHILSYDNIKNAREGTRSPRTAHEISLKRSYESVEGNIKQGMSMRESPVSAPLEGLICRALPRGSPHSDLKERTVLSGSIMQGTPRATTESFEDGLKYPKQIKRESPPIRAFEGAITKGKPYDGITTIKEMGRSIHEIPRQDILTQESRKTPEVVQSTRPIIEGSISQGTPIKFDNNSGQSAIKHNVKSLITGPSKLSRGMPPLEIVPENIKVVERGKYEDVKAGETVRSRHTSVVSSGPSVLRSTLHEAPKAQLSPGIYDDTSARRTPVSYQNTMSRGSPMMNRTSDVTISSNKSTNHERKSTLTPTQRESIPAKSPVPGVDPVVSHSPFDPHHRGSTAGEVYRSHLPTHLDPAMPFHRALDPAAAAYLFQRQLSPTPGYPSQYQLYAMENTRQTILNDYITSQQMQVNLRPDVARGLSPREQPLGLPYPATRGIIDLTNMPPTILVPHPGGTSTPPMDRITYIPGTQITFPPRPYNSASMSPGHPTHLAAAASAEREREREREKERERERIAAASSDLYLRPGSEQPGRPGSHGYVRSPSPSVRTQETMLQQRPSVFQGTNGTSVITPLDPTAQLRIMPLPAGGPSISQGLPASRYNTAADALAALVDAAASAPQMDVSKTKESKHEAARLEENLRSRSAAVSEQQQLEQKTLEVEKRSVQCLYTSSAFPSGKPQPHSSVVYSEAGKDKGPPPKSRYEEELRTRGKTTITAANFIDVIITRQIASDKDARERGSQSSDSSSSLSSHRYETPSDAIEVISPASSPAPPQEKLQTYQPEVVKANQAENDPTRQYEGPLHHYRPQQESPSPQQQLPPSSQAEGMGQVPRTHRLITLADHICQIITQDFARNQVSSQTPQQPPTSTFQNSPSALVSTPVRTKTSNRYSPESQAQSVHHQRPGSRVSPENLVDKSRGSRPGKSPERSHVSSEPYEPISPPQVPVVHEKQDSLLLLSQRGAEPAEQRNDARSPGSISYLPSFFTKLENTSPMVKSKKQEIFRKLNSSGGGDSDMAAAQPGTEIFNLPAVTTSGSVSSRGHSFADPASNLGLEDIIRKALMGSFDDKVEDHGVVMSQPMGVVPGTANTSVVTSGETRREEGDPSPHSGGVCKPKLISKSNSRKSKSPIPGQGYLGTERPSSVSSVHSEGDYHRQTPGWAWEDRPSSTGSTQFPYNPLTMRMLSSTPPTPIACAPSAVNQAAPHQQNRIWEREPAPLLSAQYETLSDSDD
Chain of Cytochrome P450 2D6 (P10635 whole entry): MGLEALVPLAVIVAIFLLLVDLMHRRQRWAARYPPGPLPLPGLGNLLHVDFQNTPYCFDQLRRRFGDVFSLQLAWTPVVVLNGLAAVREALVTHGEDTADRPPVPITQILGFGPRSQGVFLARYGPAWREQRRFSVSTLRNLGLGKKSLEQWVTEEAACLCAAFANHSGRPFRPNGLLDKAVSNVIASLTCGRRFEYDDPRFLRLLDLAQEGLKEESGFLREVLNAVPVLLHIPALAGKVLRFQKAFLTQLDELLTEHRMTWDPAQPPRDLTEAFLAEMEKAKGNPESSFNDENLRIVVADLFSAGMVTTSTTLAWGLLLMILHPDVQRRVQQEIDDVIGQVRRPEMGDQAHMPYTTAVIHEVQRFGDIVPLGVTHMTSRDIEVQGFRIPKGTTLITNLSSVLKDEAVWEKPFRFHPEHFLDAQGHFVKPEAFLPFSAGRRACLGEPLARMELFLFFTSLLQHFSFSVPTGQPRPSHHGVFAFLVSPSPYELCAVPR

## Nc1ccccc1NC(=O)c1ccc(CNC2=N[C@@H](c3ccccc3)CS2)cc1
[1]
  solubility kinetic: 239 µM (≈ 96.2 µg/mL)
Jurkat [2]
  Activity: 16.9%
Jurkat [3]
  Activity: 48.1%
[4]
  logP: 4.65
[5]
  Papp: 51 ×10⁻⁶ cm/s
HCT-116
  IC50: 2.17 µM
Jurkat [6]
  Activity: 36.6%
Histone deacetylase 2
  IC50: 0.085 µM
Jurkat [7]
  Activity: 9.1%
HeLa [8]
  Activity: Active
DU-145
  IC50: 6.4 µM
Cytochrome P450 2C9
  IC50: 16 µM
Cytochrome P450 2D6
  IC50: 0.08 µM
Cytochrome P450 3A4
  IC50: 25 µM
[9]
  logD: 4.24
[10]
  IC50: 0.012 µM
Jurkat [11]
  Activity: 19.5%
Cytochrome P450 2C19
  IC50: 32 µM
Jurkat [12]
  Activity: 28.5%
Jurkat [13]
  Activity: 6.2%
Jurkat [14]
  Activity: Active
HeLa [15]
  Activity: inactive
Jurkat [16]
  Activity: 35.1%
[17]
  inhibition: Active
Histone deacetylase 8
  IC50: 4.1 µM
A549
  IC50: 5.78 µM
